Data on 7 molecules can be found in ChEMBL document CHEMBL1140191, “Lynamicins A-E, chlorinated bisindole pyrrole antibiotics from a novel marine actinomycete” (J Nat Prod, 2008).

Experiment [1] has as its system Haemophilus influenzae. Description: Antibacterial activity against Haemophilus influenzae ATCC 49766 after 14 to 16 hrs. It counts as functional. The procedure, abridged: (§1)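 Serial microbroth dilution (NCCLS) in Haemophilus Test Medium in a CO2 incubator. Final inoculum about 5 × 10^5 cfu/mL, 35 °C for 14-16 h. MIC is the lowest drug concentration preventing visible growth.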

The subject of experiment [2] is Staphylococcus epidermidis. As to the kind of experiment: Antibacterial activity against multi drug-resistant Staphylococcus epidermidis ATCC 700578 after 14 to 16 hrs by serial microbroth dilution method. Type of experiment: functional. The procedure, abridged:
(§2)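 Broth microdilution MIC per NCCLS standards in cation-adjusted Mueller-Hinton broth, without CO2. Final inoculum approximately 5 × 10^5 cfu/mL. Incubated 35 °C for 14-16 h. MIC taken as the lowest drug concentration preventing visible growth.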
A general note: Broth dilution looks for growth in wells or tubes with falling amounts of substance.

Experiment [3] has as its system Staphylococcus aureus. As to the kind of experiment: Antibacterial activity against methicillin-sensitive Staphylococcus aureus ATCC 29213 after 14 to 16 hrs by serial microbroth dilution method. It counts as functional. The method in brief: (§3)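 NCCLS broth microdilution in cation-adjusted Mueller-Hinton broth, no CO2 incubation. Final inoculum about 5 × 10^5 cfu/mL. Plates held at 35 °C for 14-16 h. MIC read as the lowest concentration with no visible bacterial growth.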

The subject of experiment [4] is Haemophilus influenzae. Description: Antibacterial activity against Haemophilus influenzae ATCC […] after 14 to 16 hrs. Type of experiment: functional. The method in brief:
as §1

A further experiment concerns Enterococcus faecium. Description: Antibacterial activity against vancomycin-resistant Enterococcus faecium ATCC 700221 after 14 to 16 hrs by serial microbroth dilution method. It counts as functional. The procedure, abridged:
as §2

Experiment [5] has as its system Streptococcus pneumoniae. As to the kind of experiment: Antibacterial activity against penicillin-sensitive Streptococcus pneumoniae ATCC 49619 after 14 to 16 hrs. It counts as functional. The method in brief: (§4)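 Serial microbroth dilution MIC per NCCLS in cation-adjusted Mueller-Hinton broth II with lysed horse blood. Incubated in a CO2 incubator at 35 °C for 14-16 h. Final inoculum approximately 5 × 10^5 cfu/mL. MIC read as the lowest concentration with no visible growth.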

Experiment [6] concerns Streptococcus pneumoniae. As to the kind of experiment: Antibacterial activity against penicillin-resistant Streptococcus pneumoniae ATCC 51915after 14 to 16 hrs. Type of experiment: functional. The method in brief:
as §4

The next experiment relates to Enterococcus faecalis. Description: Antibacterial activity against vancomycin-sensitive Enterococcus faecalis ATCC 29212 after 14 to 16 hrs by serial microbroth dilution method. It counts as functional. The method in brief:
as §3

For experiment [7], the system named is Staphylococcus aureus. As to the kind of experiment: Antibacterial activity against methicillin-resistant Staphylococcus aureus ATCC 43300 after 14 to 16 hrs by serial microbroth dilution method. Type of experiment: functional. The procedure, abridged: as §2
In experiment [8] the test system is Staphylococcus epidermidis. Description: Antibacterial activity against multi drug-resistant Staphylococcus epidermidis ATCC 700582 after 14 to 16 hrs by serial microbroth dilution method. It counts as functional. The procedure, abridged: as §2
A further experiment has as its system Escherichia coli. As to the kind of experiment: Antibacterial activity against Escherichia coli imp permeable mutant after 14 to 16 hrs by serial microbroth dilution method. Type of experiment: functional. The method in brief:
as §2

Another experiment deals with Herpesviridae sp. Description: Antiviral activity against HSV. It counts as functional, organism-based.

≈ marks a conversion by molar mass, not a printed value. Bounds are passed on as bounds.

`COC(=O)c1[nH]c(C(=O)OC)c(-c2c[nH]c3ccc(Cl)cc23)c1-c1c[nH]c2ccc(Cl)cc12` [LYNAMICIN D]: the MIC against Haemophilus influenzae [1] was determined as 17 µM (≈ 8.2 µg/mL); in experiment [2], 8.3 µM (≈ 4 µg/mL); against Staphylococcus aureus [3], 6.2 µM (≈ 2.99 µg/mL); with Haemophilus influenzae [4], 10 µM (≈ 4.82 µg/mL); against Enterococcus faecium, 17 µM (≈ 8.2 µg/mL); against Streptococcus pneumoniae [5] it was 50 µM (≈ 24.1 µg/mL). Further, the MIC against Streptococcus pneumoniae [6] was 42 µM (≈ 20.3 µg/mL); against Enterococcus faecalis it was 17 µM (≈ 8.2 µg/mL); against Staphylococcus aureus [7] it was 6.2 µM (≈ 2.99 µg/mL); in [8], 8.3 µM (≈ 4 µg/mL); in the experiment with Escherichia coli, > 67 µM.

On to `COC(=O)c1[nH]cc(-c2c[nH]c3cc(Cl)c(Cl)cc23)c1-c1c[nH]c2ccc(Cl)cc12` [LYNAMICIN B], for which the MIC in the experiment with Haemophilus influenzae [1] was 13 µM (≈ 5.96 µg/mL); in [2], 2.2 µM (≈ 1.01 µg/mL); in the experiment on Staphylococcus aureus [3], 1.8 µM (≈ 0.826 µg/mL); against Haemophilus influenzae [4] it was 4.4 µM (≈ 2.02 µg/mL); in the experiment with Enterococcus faecium, 4.4 µM (≈ 2.02 µg/mL); with Streptococcus pneumoniae [5], 18 µM (≈ 8.26 µg/mL). For the same molecule, the MIC worked out at 18 µM (≈ 8.26 µg/mL) in the experiment on Streptococcus pneumoniae [6]; 3.3 µM (≈ 1.51 µg/mL) in the experiment on Enterococcus faecalis; 2.2 µM (≈ 1.01 µg/mL) in the experiment with Staphylococcus aureus [7]; 2.2 µM (≈ 1.01 µg/mL) in experiment [8]; 13 µM (≈ 5.96 µg/mL) against Escherichia coli.

Regarding `Clc1cc2[nH]cc(-c3c[nH]cc3-c3c[nH]c4cc(Cl)c(Cl)cc34)c2cc1Cl` [LYNAMICIN C], the MIC against Haemophilus influenzae [1] was determined as 15 µM (≈ 6.53 µg/mL); in experiment [2] it was 2.3 µM (≈ 1 µg/mL); in the experiment with Staphylococcus aureus [3] it was 2.5 µM (≈ 1.09 µg/mL); against Haemophilus influenzae [4], 9.2 µM (≈ 4 µg/mL); with Enterococcus faecium, 4.6 µM (≈ 2 µg/mL); against Streptococcus pneumoniae [5], 46 µM (≈ 20 µg/mL). Besides, the MIC in the experiment with Streptococcus pneumoniae [6] worked out at 46 µM (≈ 20 µg/mL); in the experiment on Enterococcus faecalis, 5.8 µM (≈ 2.52 µg/mL); against Staphylococcus aureus [7] it was 3.5 µM (≈ 1.52 µg/mL); in experiment [8], 2.3 µM (≈ 1 µg/mL); against Escherichia coli it was 15 µM (≈ 6.53 µg/mL).

With `COC(=O)c1[nH]cc(-c2c[nH]c3ccc(Cl)cc23)c1-c1c[nH]c2ccc(Cl)cc12` [LYNAMICIN A], the MIC against Haemophilus influenzae [1] stood at 28 µM (≈ 11.9 µg/mL); in experiment [2] it was 9.5 µM (≈ 4.03 µg/mL); against Staphylococcus aureus [3], 4.3 µM (≈ 1.82 µg/mL); in the experiment with Haemophilus influenzae [4], 38 µM (≈ 16.1 µg/mL); in the experiment with Enterococcus faecium, 19 µM (≈ 8.06 µg/mL); in the experiment with Streptococcus pneumoniae [5], 57 µM (≈ 24.2 µg/mL). In addition, the MIC in the experiment on Streptococcus pneumoniae [6] came out at 57 µM (≈ 24.2 µg/mL); in the experiment with Enterococcus faecalis, 19 µM (≈ 8.06 µg/mL); against Staphylococcus aureus [7], 4.7 µM (≈ 1.99 µg/mL); in experiment [8], 9.5 µM (≈ 4.03 µg/mL); in the experiment on Escherichia coli, 16 µM (≈ 6.79 µg/mL).

In general, IC50 refers to the point on the concentration scale where inhibition reaches its midpoint. `COC(=O)c1[nH]c(C(=O)OC)c(-c2c[nH]c3ccccc23)c1-c1c[nH]c2ccccc12` [LYCOGARUBIN C]: the midpoint of inhibition in the experiment on Herpesviridae sp., the IC50, lay at 17.2 µg/mL (≈ 41.6 µM).

On to `COC(=O)c1[nH]c(C(=O)OC)c(-c2c[nH]c3ccc(Cl)cc23)c1-c1c[nH]c2ccccc12` [LYNAMICIN E], for which the MIC was > 72 µM in the experiment on Haemophilus influenzae [1]; 45 µM (≈ 20.2 µg/mL) in [2]; > 45 µM with Staphylococcus aureus [3]; > 72 µM against Haemophilus influenzae [4]; > 54 µM against Enterococcus faecium; > 72 µM against Streptococcus pneumoniae [5]. Further, the MIC in the experiment with Streptococcus pneumoniae [6] was > 72 µM; against Enterococcus faecalis, > 54 µM; against Staphylococcus aureus [7] it was 27 µM (≈ 12.1 µg/mL); in experiment [8], > 72 µM; against Escherichia coli it was > 72 µM.

`O=C(O)c1[nH]c(C(=O)O)c(-c2c[nH]c3ccccc23)c1-c1c[nH]c2ccccc12` [LYCOGALIC ACID A]: in the experiment with Herpesviridae sp., the IC50 was found to be 17.2 µg/mL (≈ 44.6 µM).
